# Experimental data reported in ChEMBL document CHEMBL1649475, “In vivo pharmacodynamic profile of tigecycline against phenotypically diverse Escherichia coli and Klebsiella pneumoniae isolates” (Antimicrob Agents Chemother, 2009).
# How the values were obtained:
# [1] = Ratio of fAUC to MIC in Klebsiella pneumoniae isolate 135 at bacteriostatic concentration; type: functional
# Method in brief: (§1)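 EI50, EI80 and the static exposure were read from fitted curves. Free AUC came from earlier mouse PK using concentration-dependent protein binding set at Cmax. MICs were run in triplicate by CLSI broth microdilution in Mueller-Hinton broth prepared <12 h before testing, or by Etest.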
# [2] = system: Klebsiella pneumoniae; assay: Antibacterial activity against Klebsiella pneumoniae isolate 135 by broth microdilution method; type: functional
# Method in brief: (§2)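 Tigecycline MICs by broth microdilution per CLSI guidelines, run in triplicate. Mueller-Hinton broth was prepared fresh less than 12 h before testing.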
# [3] = system: Klebsiella pneumoniae; assay: Antibacterial activity against Klebsiella pneumoniae isolate 134 by broth microdilution method; type: functional; method in brief: as §2
# [4] = system: Escherichia coli; assay: Antibacterial activity against extended-spectrum beta-lactamase producing Escherichia coli isolate 322 by broth microdilution method; type: functional; method in brief: as §2
# [5] = Ratio of fAUC to MIC in Klebsiella pneumoniae isolate 134-infected ICR mouse at bacteriostatic concentration; type: functional; method in brief: as §1
# [6] = Ratio of fAUC to MIC in extended-spectrum beta-lactamase producing Klebsiella pneumoniae isolate 255-infected ICR mouse at 50% maximal effective concentration; type: functional
# Method in brief: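 Female CD-1/ICR mice (~25 g) were made neutropenic with cyclophosphamide IP (150 mg/kg day −4, 100 mg/kg day −1). Each thigh received 0.1 ml IM of 10^7 CFU/ml inoculum. Tigecycline in saline was given SC 2 h later, single or multiple doses, 6.25–300 mg/kg/day. Three mice per group.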
# [7] = Cmax in ICR mouse at 6.25 mg/kg, sc; conditions: in vivo
# [8] = Ratio of fAUC to MIC in extended-spectrum beta-lactamase producing Klebsiella pneumoniae isolate 255-infected ICR mouse at 80% maximal effective concentration; type: functional; method in brief: as §1
# [9] = system: Escherichia coli; assay: Antibacterial activity against extended-spectrum beta-lactamase producing Escherichia coli isolate 321 by broth microdilution method; type: functional; method in brief: as §2
# [10] = system: Escherichia coli; assay: Antibacterial activity against Escherichia coli isolate 54 by broth microdilution method; type: functional; method in brief: as §2
# [11] = Ratio of fAUC to MIC in extended-spectrum beta-lactamase producing Escherichia coli isolate 322-infected ICR mouse at 50% maximal effective concentration; type: functional; method in brief: as §1
# [12] = Ratio of fAUC to MIC in Klebsiella pneumoniae isolate 135-infected ICR mouse at 80% maximal effective concentration; type: functional; method in brief: as §1
# [13] = Ratio of fAUC to MIC in extended-spectrum beta-lactamase producing Klebsiella pneumoniae isolate 266-infected ICR mouse at 80% maximal effective concentration; type: functional; method in brief: as §1
# [14] = Ratio of fAUC to MIC in Klebsiella pneumoniae isolate 134-infected ICR mouse at 80% maximal effective concentration; type: functional; method in brief: as §1
# [15] = system: Escherichia coli; assay: Antibacterial activity against extended-spectrum beta-lactamase producing Escherichia coli isolate 315 infected in ICR mouse assessed as change in bacterial load at 6.25 to 50 mg/kg, sc; type: functional; conditions: dose mg/kg 6.25-50; route subcutaneous
# Method in brief: (§3)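 Female CD-1/ICR mice (~25 g) were made neutropenic with intraperitoneal cyclophosphamide, 150 mg/kg 4 days and 100 mg/kg 1 day before inoculation. Isolates were grown on blood agar at 35°C for 18–24 h, and 0.1 ml of 10^7 CFU/ml was injected intramuscularly per thigh. At 2 h, tigecycline in saline was given sc as single or multiple doses of 3.125–50 mg/kg. Thighs were homogenized at 24 h and plated. Read-out was mean change in log10 CFU/ml versus 0-h controls, three mice per group.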
# [16] = Ratio of fAUC to MIC in carbapenemase producing Klebsiella pneumoniae isolate 321-infected ICR mouse at bacteriostatic concentration; type: functional; method in brief: as §1
# [17] = Ratio of fAUC to MIC in extended-spectrum beta-lactamase producing Klebsiella pneumoniae isolate 266 at bacteriostatic concentration; type: functional; method in brief: as §1
# [18] = system: Klebsiella pneumoniae; assay: Antibacterial activity against Klebsiella pneumoniae isolate 135 infected in ICR mouse assessed as change in bacterial load at 6.25 to 50 mg/kg, sc; type: functional; conditions: dose mg/kg 6.25-50; route subcutaneous; method in brief: as §3
# [19] = Ratio of fAUC to MIC in Escherichia coli isolate 54-infected ICR mouse at 80% maximal effective concentration; type: functional; method in brief: as §1
# [20] = Ratio of fAUC to MIC in Escherichia coli isolate 120-infected ICR mouse at bacteriostatic concentration; type: functional; method in brief: as §1
# [21] = Ratio of fAUC to MIC in extended-spectrum beta-lactamase producing Klebsiella pneumoniae isolate 320-infected ICR mouse at 80% maximal effective concentration; type: functional; method in brief: as §1
# [22] = system: Klebsiella pneumoniae; assay: Antibacterial activity against extended-spectrum beta-lactamase producing Klebsiella pneumoniae isolate 266 infected in ICR mouse assessed as change in bacterial load at 6.25 to 50 mg/kg, sc; type: functional; conditions: dose mg/kg 6.25-50; route subcutaneous; method in brief: as §3
# [23] = system: Mus musculus; assay: AUC in ICR mouse at 6.25 mg/kg, sc; conditions: in vivo
# [24] = system: Klebsiella pneumoniae; assay: Antibacterial activity against extended-spectrum beta-lactamase producing Klebsiella pneumoniae isolate 320 by broth microdilution method; type: functional; method in brief: as §2
# [25] = system: Escherichia coli; assay: Antibacterial activity against extended-spectrum beta-lactamase producing Escherichia coli isolate 321 infected in ICR mouse assessed as change in bacterial load at 6.25 to 50 mg/kg, sc; type: functional; conditions: dose mg/kg 6.25-50; route subcutaneous; method in brief: as §3
# [26] = system: Escherichia coli; assay: Antibacterial activity against Escherichia coli isolate 54 infected in ICR mouse assessed as change in bacterial load at 6.25 to 50 mg/kg, sc; type: functional; conditions: dose mg/kg 6.25-50; route subcutaneous; method in brief: as §3
# [27] = Ratio of fAUC to MIC in extended-spectrum beta-lactamase producing Klebsiella pneumoniae isolate 255-infected ICR mouse at bacteriostatic concentration; type: functional; method in brief: as §1
# [28] = system: Klebsiella pneumoniae; assay: Antibacterial activity against carbapenemase producing Klebsiella pneumoniae isolate 321 infected in ICR mouse assessed as change in bacterial load at 6.25 to 50 mg/kg, sc; type: functional; conditions: dose mg/kg 6.25-50; route subcutaneous; method in brief: as §3
# [29] = Half life in ICR mouse at 50 mg/kg, sc; type: ADME, organism-based; parameters: dose 50 mg/kg, route subcutaneous; conditions: in vivo
smiles,measurement,setting,value
CN(C)c1cc(NC(=O)CNC(C)(C)C)c(O)c2c1C[C@H]1C[C@H]3[C@H](N(C)C)C(O)=C(C(N)=O)C(=O)[C@@]3(O)C(O)=C1C2=O [TIGECYCLINE],fAUC/MIC,[1],5.4
same,MIC,[2],0.5 µg/mL
same,MIC,[3],0.5 µg/mL
same,MIC,[4],0.25 µg/mL
same,fAUC/MIC,[5],6.53
same,fAUC/MIC,[6],2.64
same,Cmax,[7],1700 ng/mL
same,fAUC/MIC,[8],4.81
same,MIC,[9],0.25 µg/mL
same,MIC,[10],0.25 µg/mL
same,fAUC/MIC,[11],6.27
same,fAUC/MIC,[12],7.78
same,fAUC/MIC,[13],7.15
same,fAUC/MIC,[14],10
same,log10CFU/ml,[15],-2
same,fAUC/MIC,[16],5.47
same,fAUC/MIC,[17],5.13
same,log10CFU/ml,[18],-1.51
same,fAUC/MIC,[19],7.7
same,fAUC/MIC,[20],4.76
same,fAUC/MIC,[21],3.27
same,log10CFU/ml,[22],-1.34
same,AUC,[23],4800 ng·h/mL
same,MIC,[24],2 µg/mL
same,log10CFU/ml,[25],-2.54
same,log10CFU/ml,[26],-2.05
same,fAUC/MIC,[27],2.02
same,log10CFU/ml,[28],-1.46
same,half-life,[29],9.9 h
